Data published in paper PMC11489560 (Molecular Therapy, 2024).

Experiments:
hippocampal synaptosomes = test: [3H]Glutamate release from hippocampal synaptosomes, effect of BDNF; parameters: species or system rat; conditions: control conditions; BDNF 30 ng/mL
Method in brief: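 Hippocampal slices from male Wistar rats (7-10 weeks) were exposed 3 h to vehicle (PBS), then synaptosomes were isolated via 45% Percoll in KHR. Synaptosomes (1-2 mg/mL protein) equilibrated 5 min at 37°C in oxygenated aCSF and were loaded with [3H]glutamate, then given two K+ depolarizations. Release was expressed as % of total radioactivity per time point, and internal control curves from the same batch were subtracted. The BDNF effect was the integrated S2 peak area above basal tritium release.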

hippocampal slices = test: Effect of BDNF on LTP in hippocampal slices; parameters: species or system rat; conditions: control conditions (vehicle-exposed slices); BDNF 30 ng/mL
Method in brief: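 Acute hippocampal slices from male Wistar rats (7-10 weeks) recovered at least 60 min in gassed aCSF at 22°C-24°C, then exposed 3 h at room temperature to vehicle (PBS, pH 7.4). BDNF was tested in separate slices from the same rats. LTP magnitude was the normalized change in mean fEPSP slope 50-60 min post-induction versus the 10 min before induction.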

B1: brain-derived neurotrophic factor (protein, UniProt P23560 19-247, looked up)
Neurotrophic factor BDNF …: APMKEANIRGQGGLAYPGVRTHGTLESVNGPKAGSRGLTSLADTFEHVIEELLDEDQKVRPNEENNKDADLYTSRVMLSSQVPLEPPLLFLLEEYKNYLDAANMSMRVRRHSDPARRGELSVCDSISEWVTAADKKTAVDMSGGTVTVLEKVPVSKGQLKQYFYETKCNPMGYTKEGCRGIDKRHWNSQCRTTQSYVRALTMDSKKRIGWRFIRIDTSCVCTLTIKRGR
With B1 the “K+-evoked glutamate release” value (hippocampal synaptosomes) was “potentiated” and the LTP magnitude (hippocampal slices) was “potentiated”.
